Data as given in ChEMBL document CHEMBL3351523 (Bioorg Med Chem, 2014).
pEC50: −log10 of the molar value.

What was measured:
[1] = Cytotoxicity against mock-infected human MT4 cells after 96 hrs by MTT assay; assay type: cell-based
How it was run: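 Exponentially growing MT-4 cells were seeded at 1 × 10^5 cells/mL in RPMI-1640 with 10% FBS and held at 37 °C, 5% CO2 with serial compound dilutions. Viability was read by MTT after 96 h. CC50 from linear regression against untreated controls.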

Poliovirus 1 = assay: Antiviral activity against Poliovirus type 1 Sabin strain infected in african green monkey Vero 76 cells assessed as reduction in plaque number after 2 days by plaque reduction assay; assay type: functional, organism-based; conditions: Enterovirus C, 48 h
[2] = tested on: Bovine viral diarrhea virus 1; assay: Antiviral activity against Bovine viral diarrhea virus infected in MDBK cells assessed as inhibition of virus-induced cytopathogenicity after 3 to 4 days by MTT assay; assay type: functional, organism-based; conditions: Bovine viral diarrhea virus isolates and strains
[3] = tested on: Human immunodeficiency virus 1; assay: Antiviral activity against HIV1 infected in human MT4 cells assessed as inhibition of virus-induced cytopathogenicity after 4 days by MTT assay; assay type: functional, organism-based; conditions: Human immunodeficiency virus 1, MT4, 96 h
How it was run: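 MT-4 cells (1 × 10^4/well in RPMI) were infected acutely with HIV-1 IIIB, 100 CCID50 (m.o.i. 0.01), with serial dilutions from 100 µM, 1:5. After 4 days at 37 °C, protection from virus-induced cytopathogenicity was read by MTT. EC50 came from linear regression against untreated controls.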

Coxsackievirus B5 = assay: Antiviral activity against Coxsackievirus B5 infected in african green monkey Vero 76 cells assessed as reduction in plaque number after 3 days by plaque reduction assay; assay type: functional, organism-based; conditions: Enterovirus B, 72 h
[4] = Cytotoxicity against mock-infected BHK21 cells after 48 to 96 hrs by MTT assay; assay type: functional; conditions: Mesocricetus auratus, BHK-21
How it was run: (§1)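 Mock-infected MDBK (6 × 10^5 cells/mL; MEM-E, 10% horse serum, 1 mM pyruvate) or BHK (1 × 10^6 cells/mL; MEM-E, 10% FBS) cells were incubated at 37 °C, 5% CO2 with serial dilutions from 100 µM, 1:5. Viability by MTT after 48–96 h. CC50 from linear regression against untreated controls.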

Yellow fever virus = assay: Antiviral activity against Yellow fever virus infected in BHK21 cells assessed as inhibition of virus-induced cytopathogenicity after 3 to 4 days by MTT assay; assay type: functional, organism-based; conditions: BHK-21
Human alphaherpesvirus 1 = assay: Antiviral activity against HSV1 infected in african green monkey Vero 76 cells assessed as reduction in plaque number after 3 days by plaque reduction assay; assay type: functional, organism-based; conditions: Human alphaherpesvirus 1, Vero, 72 h
Vaccinia virus = assay: Antiviral activity against Vaccinia Virus infected in african green monkey Vero 76 cells assessed as reduction in plaque number after 3 days by plaque reduction assay; assay type: functional, organism-based; conditions: Orthopoxvirus vaccinia, 72 h
Reovirus sp. = assay: Antiviral activity against Reovirus type-1 infected in BHK21 cells assessed as inhibition of virus-induced cytopathogenicity after 3 to 4 days by MTT assay; assay type: functional, organism-based; conditions: BHK-21
[5] = tested on: Vesicular stomatitis virus; assay: Antiviral activity against Vesicular stomatitis virus infected in african green monkey Vero 76 cells assessed as reduction in plaque number after 2 days by plaque reduction assay; assay type: functional, organism-based; conditions: 48 h
[6] = Cytotoxicity against mock-infected african green monkey Vero 76 cells after 48 to 96 hrs by MTT assay; assay type: cell-based; conditions: chlorocebus sabaeus, mock-infected Vero 76 cells
[7] = tested on: Respiratory syncytial virus; assay: Antiviral activity against Respiratory syncytial virus infected in african green monkey Vero 76 cells assessed as reduction in plaque number after 5 days by plaque reduction assay; assay type: functional, organism-based; conditions: human respiratory syncytial virus, 120 h
[8] = Cytotoxicity against mock-infected MDBK cells after 48 to 96 hrs by MTT assay; assay type: cell-based, Bos taurus; conditions: cattle; how it was run: as §1

Structure (SMILES)	CC50 at 96 h [1] [µM]	pEC50 (Poliovirus 1)	pEC50 [2]	pEC50 [3]	pEC50 (Coxsackievirus B5)	CC50 [4] [µM]	pEC50 (Yellow fever virus)	pEC50 (Human alphaherpesvirus 1)	pEC50 (Vaccinia virus)	pEC50 (Reovirus sp.)	pEC50 [5]	CC50 [6] [µM]	pEC50 [7]	CC50 [8] [µM]
CCOCc1nc2ccccc2[nH]1	> 100	< 4.00	< 4.00	< 4.00	< 4.00	> 100	< 4.00	< 4.00	< 4.00	< 4.00	< 4.00	> 100	< 4.00	> 100
Clc1cc2nc(Cc3ccc(Br)cc3)[nH]c2cc1Cl	68	< 4.00	< 4.00	< 4.00	< 4.00	10	< 4.00	< 4.00	< 4.00	< 4.00	< 4.00	73	< 4.00	10
COc1ccc(-c2nc3cc(Cl)ccc3n2[C@@H]2CCCN3CCCC[C@H]23)cc1	> 100	< 4.00	< 4.00	< 4.00	< 4.00	> 100	< 4.00	< 4.00	< 4.00	< 4.00	< 4.00	> 100	< 4.00	> 100
FC(F)(F)c1ccc2c(c1)nc(Cc1ccc(Cl)c(Cl)c1)n2C[C@H]1CCCN2CCCC[C@H]12	4	< 4.00	< 4.00	< 4.00	< 4.00	34	< 4.00	< 4.00	< 4.00	< 4.00	< 4.00	> 100	< 4.00	> 100
c1ccc2[nH]c(C[C@@H]3CCCN4CCCC[C@H]34)nc2c1	17	< 4.00	4.47	< 4.00	< 4.00	78	< 4.00	< 4.00	< 4.00	< 4.00	< 4.00	> 100	< 4.00	> 100
COc1ccc(-c2nc3cc(Cl)ccc3n2[C@H]2CCCN3CCCC[C@H]23)cc1	> 100	< 4.00	4.44	< 4.00	< 4.00	> 100	< 4.00	< 4.00	< 4.00	< 4.00	< 4.00	> 100	< 4.00	> 100
FC(F)(F)c1ccc2c(c1)nc(Cc1ccc(Cl)c(Cl)c1)n2C[C@@H]1CCCN2CCCC[C@H]12	> 100	< 4.00	< 4.00	< 4.00	< 4.00	> 100	< 4.00	< 4.00	< 4.00	< 4.00	< 4.00	> 100	< 4.00	37
COCCn1c(-c2ccc(OC)cc2)nc2cc(C(F)(F)F)ccc21	80	< 4.00	< 4.00	< 4.00	< 4.00	> 100	< 4.00	< 4.00	< 4.00	< 4.00	< 4.00	> 100	< 4.00	> 100
COc1ccc2c(c1)nnn1c3cc(Cl)c(Cl)cc3nc21	> 100	< 4.00	< 4.00	< 4.00	< 4.00	> 100	< 4.00	< 4.00	< 4.00	< 4.00	< 4.00	> 100	< 4.00	> 100
Clc1ccc(Cc2nc3cc(Cl)c(Cl)cc3[nH]2)cc1Cl	> 100	< 4.00	< 4.00	< 4.00	< 4.00	> 100	< 4.00	< 4.00	< 4.00	< 4.00	< 4.00	70	< 4.00	> 100
c1ccc2[nH]c(CCCC3NCC4CC3CN3CCCCC43)nc2c1 (stereo unspecified)	> 100	< 4.00	4.03	< 4.00	< 4.00	> 100	4.06	< 4.00	< 4.00	< 4.00	< 4.00	> 100	< 4.00	> 100
COc1ccc(-c2nc3cc(C(F)(F)F)ccc3n2CCN(C)C)cc1	> 100	< 4.00	< 4.00	< 4.00	< 4.00	> 100	< 4.00	< 4.00	< 4.00	< 4.00	< 4.00	> 100	< 4.00	> 100
COc1ccc(Cc2nc3cc(C(F)(F)F)ccc3n2C[C@H]2CCCN3CCCC[C@H]23)cc1	≥ 100	< 4.00	< 4.00	< 4.00	< 4.00	> 100	< 4.00	< 4.00	< 4.00	< 4.00	< 4.00	> 100	< 4.00	> 100
Fc1cccc(F)c1-c1nc2cc(C(F)(F)F)ccc2n1C[C@@H]1CCCN2CCCC[C@H]12	57	4.22	< 4.00	< 4.00	< 4.00	18	< 4.00	< 4.00	< 4.00	< 4.00	< 4.00	≥ 100	< 4.00	36
FC(F)(F)c1ccc2c(c1)nc(CC1=CCCC1)n2C[C@@H]1CCCN2CCCC[C@H]12	5	< 4.00	< 4.00	< 4.00	< 4.00	30	< 4.00	4.52	< 4.00	< 4.00	< 4.00	> 100	< 4.00	50
Clc1ccc2[nH]c(CCCC3NCC4CC3CN3CCCCC43)nc2c1 (stereo unspecified)	51	< 4.00	< 4.00	< 4.00	< 4.00	18	< 4.00	< 4.00	< 4.00	< 4.00	< 4.00	59	< 4.00	56
c1ccc2[nH]c(CCCC3NCC4CNCC3C4)nc2c1 (stereo unspecified)	> 100	< 4.00	< 4.00	< 4.00	< 4.00	> 100	< 4.00	< 4.00	< 4.00	< 4.00	< 4.00	> 100	< 4.00	> 100
COc1ccc(Cc2nc3cc(C(F)(F)F)ccc3n2C[C@@H]2CCCN3CCCC[C@H]23)cc1	77	< 4.00	< 4.00	< 4.00	< 4.00	> 100	< 4.00	< 4.00	< 4.00	< 4.00	< 4.00	89	< 4.00	> 100
COc1ccc(-c2nc3cc(C(F)(F)F)ccc3n2C[C@@H]2CCCN3CCCC[C@H]23)cc1	25	< 4.00	< 4.00	< 4.00	< 4.00	65	< 4.00	< 4.00	< 4.00	4.57	< 4.00	75	< 4.00	> 100
